Assay results reported in PubChem BioAssay AID504418 (Johns Hopkins Ion Channel Center, 2011).
The source made the active and inactive calls.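 How the source made its calls: active means compound raising or lowering KCNQ1 potassium channel current, with its KCNE1 partner, at some dose, giving a dose response curve; inactive means no effect at any dose or no curve.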

Each molecule was assayed against Potassium voltage-gated channel subfamily KQT member 1 (Homo sapiens) + Potassium voltage-gated channel subfamily E member 1 (Homo sapiens) (UniProt P15382+P51787) (assay: KCNQ1/KCNE1 channel modulation by KCNQ2 openers, dose response, selectivity assay for KCNQ2 activator project, Tl flux, KCNQ1/E1-expressing cells (AID 504418)). Settings: FluxOR thallium flux; series mostly up to 30 µM.
In short: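 Test system: CHO cell line expressing human KCNQ1/KCNE1 potassium channel; times: FluxOR dye loading 90 min, compound exposure 20 min, room temperature; measured by: FluxOR thallium-flux kinetic fluorescence; controls: vehicle wells with stimulus, blank wells without stimulus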

Sequence of Potassium voltage-gated channel subfamily KQT member 1 (Homo sapiens) + Potassium voltage-gated channel subfamily E member 1 (Homo sapiens) (O88943 whole entry, looked up): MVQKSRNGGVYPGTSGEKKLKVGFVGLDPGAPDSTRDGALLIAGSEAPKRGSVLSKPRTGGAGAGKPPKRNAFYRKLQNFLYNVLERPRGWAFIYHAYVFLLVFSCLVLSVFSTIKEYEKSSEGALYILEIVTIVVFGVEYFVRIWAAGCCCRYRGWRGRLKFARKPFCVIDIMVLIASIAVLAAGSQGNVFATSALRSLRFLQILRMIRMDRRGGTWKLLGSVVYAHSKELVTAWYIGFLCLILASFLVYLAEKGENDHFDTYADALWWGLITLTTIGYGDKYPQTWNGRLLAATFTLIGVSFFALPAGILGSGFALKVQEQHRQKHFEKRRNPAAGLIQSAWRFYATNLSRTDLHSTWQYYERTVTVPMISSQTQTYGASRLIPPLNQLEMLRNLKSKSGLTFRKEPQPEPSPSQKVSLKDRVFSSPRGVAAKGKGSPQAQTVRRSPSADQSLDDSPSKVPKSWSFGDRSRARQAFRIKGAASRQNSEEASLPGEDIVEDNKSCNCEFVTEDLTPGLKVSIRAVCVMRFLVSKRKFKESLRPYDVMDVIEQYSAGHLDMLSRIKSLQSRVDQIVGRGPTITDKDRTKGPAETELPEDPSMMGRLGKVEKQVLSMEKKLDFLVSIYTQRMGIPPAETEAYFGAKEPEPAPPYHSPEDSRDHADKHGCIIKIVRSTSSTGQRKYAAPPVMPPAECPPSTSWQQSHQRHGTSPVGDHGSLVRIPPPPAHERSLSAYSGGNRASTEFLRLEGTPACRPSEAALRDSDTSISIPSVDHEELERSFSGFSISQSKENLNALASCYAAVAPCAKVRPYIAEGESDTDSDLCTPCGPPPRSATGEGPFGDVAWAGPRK
Sequence of Potassium voltage-gated channel subfamily KQT member 1 (Homo sapiens) + Potassium voltage-gated channel subfamily E member 1 (Homo sapiens) (P51787 whole entry, looked up): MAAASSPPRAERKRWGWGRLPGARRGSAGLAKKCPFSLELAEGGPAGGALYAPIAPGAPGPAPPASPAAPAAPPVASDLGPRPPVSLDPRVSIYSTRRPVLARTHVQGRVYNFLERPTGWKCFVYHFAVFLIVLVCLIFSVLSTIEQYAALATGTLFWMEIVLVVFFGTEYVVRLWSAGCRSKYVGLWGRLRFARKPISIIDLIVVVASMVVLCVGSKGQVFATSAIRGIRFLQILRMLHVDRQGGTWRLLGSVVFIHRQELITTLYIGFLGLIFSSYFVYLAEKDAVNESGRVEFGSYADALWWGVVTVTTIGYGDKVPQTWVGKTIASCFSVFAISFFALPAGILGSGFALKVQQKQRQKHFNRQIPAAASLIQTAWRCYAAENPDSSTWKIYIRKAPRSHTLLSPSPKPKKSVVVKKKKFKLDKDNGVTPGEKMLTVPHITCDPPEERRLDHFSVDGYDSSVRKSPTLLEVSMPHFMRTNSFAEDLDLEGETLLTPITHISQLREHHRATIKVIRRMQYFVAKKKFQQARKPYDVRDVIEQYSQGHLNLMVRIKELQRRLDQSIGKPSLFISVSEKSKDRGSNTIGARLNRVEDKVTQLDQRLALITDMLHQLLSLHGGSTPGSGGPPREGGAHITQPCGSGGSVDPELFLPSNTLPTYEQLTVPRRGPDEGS

outcome, inactive:
Cc1cccc(C)c1NC(=O)C1CC2CCC1C2 (stereo not given)
Cc1cc(C)c(NC(=O)C2CC3CCC2C3)c(C)c1 (stereo not given)
Cc1cc(C)c(NC(=O)CC(C)(C)C)c(Cl)c1
Cc1ccc(C)c(NC(=O)C2CC3CCC2C3)c1 (stereo not given)
CCCCC(=O)Nc1c(C)cc(C)cc1Cl
